The values below come from PMC4485437 (Biochemistry, 2015).

Test [1] addresses T1, VcMTANA113P (Vibrio cholerae serotype O1, UniProt Q9KPI8, A113P). The test is described as follows: Luminescence-based steady-state kinetic assay. Format: biochemical. The settings on record: substrate MTA.
Test [2] has as its target T2, VcMTANA113P/V153I/R158G (Vc[…]) (Vibrio cholerae serotype O1, UniProt Q9KPI8, A113P/R158G/V153I). The test is described as follows: Luminescence-based steady-state kinetic assay. Format: biochemical. The following applies: substrate MTA.
The target of test [3] is T3, VcMTANA113P/V153I (VcMTANDOUBLE) (Vibrio cholerae serotype O1, UniProt Q9KPI8, A113P/V153I). Description: Luminescence-based steady-state kinetic assay. The settings on record: substrate MTA. Format: biochemical.
Test [4] deals with T4, EcMTAN (Escherichia coli, UniProt P0AF12). The test is described as follows: Luminescence-based steady-state kinetic assay. The following applies: substrate MTA. The test is classed as biochemical. Summed up:
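His6-tagged enzyme was expressed in E. coli BL21(DE3) (1 mM IPTG, 37°C, 10 h) and purified on Ni-NTA. Product adenine was converted to ATP by excess yeast APRTase (20 microunits/well) and C. symbiosum PPDK (320 microunits/well), then read by luciferase luminescence at 570 nm. Enzyme 5–25 pM; reactions started with 0.02–1 μM MTA.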

Test [5] deals with T5, VcMTAN (WT) (Vibrio cholerae serotype O1, UniProt Q9KPI8). The test is described as follows: Luminescence-based steady-state kinetic assay. Format: biochemical. The settings on record: substrate MTA.
The target in test [6] is T6, VcMTANV153I (Vibrio cholerae serotype O1, UniProt Q9KPI8, V153I). Description: Luminescence-based steady-state kinetic assay. Format: biochemical. The following applies: substrate MTA.
For test [7], the target named is T1, VcMTANA113P. The test is described as follows: Isothermal titration calorimetry. Format: binding. The following applies: for ΔH / ΔG / TΔS: 25°C; for ΔG: calculated from Ki*; for TΔS: from Gibbs free energy equation.
The target in test [8] is T3, VcMTANA113P/V153I (VcMTANDOUBLE). Description: Isothermal titration calorimetry. The test is classed as binding. A general note: ITC needs no label: the signal is the heat of the interaction.
The target of test [9] is T5, VcMTAN (WT). The test is described as follows: Titration of [14C]MTDIA to MTAN. Format: binding. The following applies: MTAN dimer 27−85 μM.
Test [10] deals with T5, VcMTAN (WT). The test is described as follows: Isothermal titration calorimetry. Format: binding. The settings on record: 25°C; for ΔG: calculated from Ki*; for TΔS: from Gibbs free energy equation. The method in brief: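 Enzyme expressed in E. coli BL21(DE3) and Ni-NTA purified, then stripped of bound adenine by dialysis against phosphate buffer with activated charcoal. Sample cell held 60–120 μM dimer; test compound in dialysate was injected, degassed solutions, 25°C. Fit to a two-independent-site model gave ΔH per catalytic site. ΔG = RT ln Ki*, with Ki* from 0.8 mM MTA plus xanthine oxidase at 305 nm. −TΔS came from the Gibbs equation.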

The target of test [11] is T4, EcMTAN. Description: Isothermal titration calorimetry. The test is classed as binding. The following applies: 25°C; for ΔG: calculated from Ki*; for TΔS: from Gibbs free energy equation. Summed up: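 Copurified adenine stripped by dialysis against phosphate buffer with activated charcoal. 60–120 μM dimer in cell, dialysate as reference. Test compound in dialysate; solutions filtered and degassed. Titrated at 25°C. Isotherms fit to two independent sites; ΔH from integrated heat. ΔG = RT ln Ki*, using first-site […] from low-substrate luciferase-coupled assay. −TΔS from ΔG = ΔH − TΔS.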

Test [12] concerns the target T1, VcMTANA113P. Description: Titration of [14C]MTDIA to MTAN. Format: binding. The settings on record: MTAN dimer 27−33 μM.
For test [13], the target named is T3, VcMTANA113P/V153I (VcMTANDOUBLE). The test is described as follows: Titration of [14C]MTDIA to MTAN. Format: binding. The settings on record: MTAN dimer 27−33 μM.
Test [14] has as its target T2, VcMTANA113P/V153I/R158G (Vc[…]). The test is described as follows: Isothermal titration calorimetry. The settings on record: single site, 25°C. Format: binding.
Test [15] addresses T6, VcMTANV153I. The test is described as follows: Isothermal titration calorimetry. Format: binding.
The target in test [16] is T6, VcMTANV153I. Description: Titration of [14C]MTDIA to MTAN. The test is classed as binding. The following applies: MTAN dimer 27−33 μM.
Test [17] deals with E. coli DHFR (EcDHFR) Asp27Glu. The following applies: Asp27Glu vs native EcDHFR; cited from earlier work.
Setting [18] is: single site, 25°C, from Gibbs free energy equation.

One may read the kcat as the maximal rate divided by the concentration of active sites. One may read the Km as the concentration of substrate that gives half-maximal velocity. For the compound 5′-methylthioadenosine [MTA], the turnover number (kcat) was 0.17 ± 0.01 s⁻¹ on VcMTANA113P [1]; 0.11 ± 0.01 s⁻¹ in [2]; “(7.4 ± 3) × 10^−2 s^−1” in test [3]; 0.32 ± 0.01 s⁻¹ at EcMTAN [4]; 0.18 ± 0.01 s⁻¹ at VcMTAN (WT) [5]; “(7.9 ± 4) × 10^−3 s^−1” on VcMTANV153I [6]. The Km at VcMTANA113P [1] (first-catalytic site filling) was determined as 0.262 ± 0.029 µM; in test [2] (first-catalytic site filling) it was 0.536 ± 0.122 µM; in test [3] (first-catalytic site filling), 0.202 ± 0.023 µM; at EcMTAN [4] (first-catalytic site filling) it was 0.139 ± 0.018 µM; on VcMTAN (WT) [5] (first-catalytic site filling) it was 0.061 ± 0.006 µM; at VcMTANV153I [6] (first-catalytic site filling), 0.43 ± 0.047 µM.

As to `CSC[C@H]1CN(Cc2c[nH]c3c(N)ncnc23)C[C@@H]1O` [MTDIA, 4′-deaza-1′-aza-2′-deoxy-1′-(9-[^14C]methylene)-Immucillin-A], the “enthalpy of MTDIA binding less favorable than parent VcMTAN” value on VcMTANA113P [7] (VcMTANA113P vs VcMTAN) is 3 kcal/mol. In addition, the ΔH at VcMTANA113P [7] (first site) is -2.9 ± 0.1 kcal/mol; on VcMTANA113P [7] (second site), -1.8 ± 0.2 kcal/mol; in test [8] (single site, 25°C) it was -3.9 ± 0.1 kcal/mol; at VcMTAN (WT) [10] (first site) it was -6.0 ± 0.2 kcal/mol; on VcMTAN (WT) [10] (second site), -2.6 ± 0.3 kcal/mol; on EcMTAN [11] (first site), -18.9 ± 0.2 kcal/mol. For the same compound, the ΔH was -16.8 ± 0.2 kcal/mol on EcMTAN [11] (second site); -4.8 ± 0.2 kcal/mol in [14]; -4.9 ± 0.1 kcal/mol on VcMTANV153I [15] (single site, 25°C). Further, the ΔG on VcMTANA113P [7] (first site) was -13.9 ± 0.1 kcal/mol; at VcMTANA113P [7] (second site) it was -13.5 ± 0.8 kcal/mol; in test [8] (single site, 25°C, calculated from Ki*), -15.7 ± 0.1 kcal/mol; on VcMTAN (WT) [10] (first site) it was -15.8 ± 0.1 kcal/mol; at VcMTAN (WT) [10] (second site), -14.3 ± 0.2 kcal/mol; on EcMTAN [11] (first site), -17.4 ± 0.9 kcal/mol. Also, the ΔG on EcMTAN [11] (second site) is -10.2 ± 0.1 kcal/mol; in test [14] (calculated from Ki*) it was -13.3 ± 0.1 kcal/mol. The TΔS at VcMTANA113P [7] (first site) was -11.0 ± 0.1 kcal/mol; at VcMTANA113P [7] (second site), -11.7 ± 0.8 kcal/mol; in test [8] (setting [18]), -11.8 ± 0.1 kcal/mol; on VcMTAN (WT) [10] (first site) it was -9.8 ± 0.2 kcal/mol; on VcMTAN (WT) [10] (second site) it was -11.7 ± 0.4 kcal/mol; on EcMTAN [11] (first site), 1.5 ± 0.9 kcal/mol. Further, the TΔS on EcMTAN [11] (second site) is 6.6 ± 0.2 kcal/mol; in [14] (from Gibbs free energy equation) it was -8.5 ± 0.2 kcal/mol; on VcMTANV153I [15] (setting [18]), -5.7 ± 0.2 kcal/mol. Moreover, the entries for the “enthalpy of MTDIA binding more favorable than that of VcMTANA113P” value (in test [8] (VcMTANDOUBLE vs VcMTANA113P); on VcMTANV153I [15] (VcMTANV153I vs VcMTANA113P)) were -1.0 kcal/mol and -2.0 kcal/mol, respectively. Also, the “binding of MTDIA* on titration to one or two catalytic sites per dimer” value at VcMTAN (WT) [9] is “complete binding at the first site and near-stoichiometric binding at the second site”; on VcMTANA113P [12], “complete binding at the first site and near-stoichiometric binding at the second site”; in test [13], “left more MTDIA* unbound as both the first and second sites were titrated”; at VcMTANV153I [16], “left more MTDIA* unbound as both the first and second sites were titrated”.

Take `CN(Cc1cnc2nc(N)nc(N)c2n1)c1ccc(C(=O)N[C@@H](CCC(=O)O)C(=O)O)cc1` [methotrexate]: the methotrexate affinity decrease in test [17] is reported as 176 fold.

As to `Nc1nc(=O)c2c([nH]1)NCC(CNc1ccc(C(=O)N[C@@H](CCC(=O)O)C(=O)O)cc1)=N2` [DHF, 7,8-dihydrofolate], the “KM(DHF) increase” value in [17] is reported as 20 fold.
